# Sampled rows, rich in hits. Any-hit rate of the full collection: about 1.8%.
# p-CIP stab down = compounds decreasing mouse p/CIP protein stability; F442A p/CIP-EGFP cells, EGFP fluorescence, 16 h; 290,000 tested, 0.01% active; decrease of EGFP signal, % at 10 µM; Q05BA5;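 active = EGFP signal decrease of at least 30% at 10 µM or well 3 SD below plate mean, unless failing retest; inactive = the rest, including hits failing retest or dose response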
# PHOSPHO1 inh = blocks human PHOSPHO1 phosphatase activity. inhibition, % at 13.3 µM. recombinant PHOSPHO1, absorbance phosphatase assay. 290,000 tested, 1.1% active. Q8TCT1; in the data active = inhibition above about 60%
# Target sequence (Q8TCT1 whole entry, looked up): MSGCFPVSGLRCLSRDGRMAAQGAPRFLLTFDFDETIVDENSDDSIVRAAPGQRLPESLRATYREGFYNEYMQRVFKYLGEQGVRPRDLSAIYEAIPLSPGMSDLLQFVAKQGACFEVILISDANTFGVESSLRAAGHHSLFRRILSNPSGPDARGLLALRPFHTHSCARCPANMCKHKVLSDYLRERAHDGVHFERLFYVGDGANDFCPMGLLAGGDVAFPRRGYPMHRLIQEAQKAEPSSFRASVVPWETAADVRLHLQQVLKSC
# Tb MetRS inh = blocks T. brucei methionyl-tRNA synthetase activity | purified T. brucei MetRS, ATP depletion, Kinase-Glo luminescence | inhibition, % at 11.9 µM | 360,000 tested, 0.4% active | AID 624268;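 active = inhibition above a per-plate cutoff of the control wells' mean inhibition plus 3 SD, cut at about 5.5% in these data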;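 note: 0% = DMSO wells median and 100% = median of wells with control inhibitor compound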
#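 Material: parasite MetRS enzyme / Replication: singlicate, one well per compound / Signal: luminescence of leftover ATP / Schedule: 2 h aminoacylation at 25 °C after 15 min preincubation / Medium: HEPES-MgCl2-KCl buffer plus DTT, spermine, BSA, pyrophosphatase / Doses: 11.9 µM single point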
# APOBEC3G inh = inhibitors of human APOBEC3G DNA deaminase; inhibition, % at 20 µM; 330,000 tested, 0.28% active; recombinant A3G, ssDNA deamination FAM/TAMRA fluorescence;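 active = inhibition of at least 40% at 20 µM, with no more than 30% in the related APOBEC3A deaminase screen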;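 note: plate controls were DMSO wells with A3G for no effect and wells lacking A3G enzyme for full effect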
# APOBEC3A inh = inhibitors of human APOBEC3A DNA deaminase; 330,000 tested, 0.41% active; recombinant A3A, FAM/TAMRA ssDNA deamination fluorescence; AID 493011; inhibition, % at 20 µM; P31941;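 active = at least 40% inhibition at 20 µM here, with at most 30% in a related deaminase screen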;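 note: plate controls were A3A with DMSO for no effect and wells lacking A3A enzyme for full effect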
# Target sequence (P31941 whole entry, looked up): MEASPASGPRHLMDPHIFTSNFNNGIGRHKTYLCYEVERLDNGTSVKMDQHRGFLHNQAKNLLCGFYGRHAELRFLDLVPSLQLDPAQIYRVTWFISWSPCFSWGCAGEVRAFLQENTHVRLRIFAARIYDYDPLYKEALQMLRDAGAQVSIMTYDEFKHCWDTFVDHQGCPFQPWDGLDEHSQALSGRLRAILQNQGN
# * marks the source's active call; other numbers are inactive results; nt = no result given.
SMILES,p-CIP stab down,PHOSPHO1 inh,Tb MetRS inh,APOBEC3G inh,APOBEC3A inh
CCn1c(-c2ccc3[nH]c(C)c(C)c3c2)n[nH]c1=S,-7,94*,0,30,-3
O=C1C=C(Nc2ccccc2)c2ccccc2C1=O,-2,20,-1,-5,-1
Cc1nc(NC(=O)c2ccccc2)sc1-c1csc(NCCc2ccccc2)n1,-7,62*,-2,-4,0
CCCOc1ccc(CNC(=S)N/N=C/c2ccc([N+](=O)[O-])cc2)cc1,6,80*,-1,-16,-3
O=C1COc2ccc(N3C(=O)C=CC3=O)cc2N1,-18,2,nt,49*,-3
COc1ccccc1/C=C/C=N/n1c(-c2n[nH]c3c2CCC3)n[nH]c1=S,2,23,0,22,-8
CC(=O)Nc1ccc2c(CSc3nncs3)cc(=O)oc2c1,-10,5,0,-1,-33
O=C(CSc1nnc(-c2cnccn2)n1Cc1ccco1)c1ccc2ccccc2c1,47*,86*,0,-8,3
CCOC(=O)c1cc(-c2ccccc2)sc1NC(=O)C(C)N1C(=O)c2ccccc2C1=O (stereo not given),6,2,0,-7,-3
CC1CN(CC(=O)NCc2ccc(F)cc2)CC(C)O1 (stereo not given),3,10,1,-7,6
CCOC(=O)c1cn(CC)c2ccc(Br)cc2c1=O,-1,78*,0,9,35
Cc1c(NC(=O)C(C)OC(=O)c2cccnc2Cl)c(=O)n(-c2ccccc2)n1C (stereo not given),nt,nt,0,-5,-4
C=C(C)CSc1nc2nc(C)c(Br)cc2[nH]1,-20,83*,0,11,1
CCN(CC(=O)Nc1c(F)cccc1F)C(=O)CCCOc1ccccc1,nt,nt,0,nt,nt
O=C(Oc1ccc(/C=N/Nc2nc(N3CCCCC3)nc(N3CCCCC3)n2)cc1)c1ccco1,-2,-3,0,-15,-3
S=c1[nH]nc(Cc2sc(-c3ccccc3)nc2-c2ccccc2)o1,-3,90*,-1,1,2
COCCn1c(C)cc(C2=NNC(=Nc3ccccc3F)SC2)c1C,-3,88*,0,0,-3
C/C(=C\C(=O)c1ccc(Cl)cc1)NCc1ccc2c(c1)OCO2,2,85*,0,0,3
Cc1c(-c2ccccc2)sc(N)c1C(=O)N1CCOCC1,-3,74*,-1,-3,1
CCOC(=O)c1[nH]c2cc(OC)c(OC)cc2c1NC(=O)c1ccc2c(c1)OCO2,-1,68*,-1,-4,0
CCC(C)C(=O)Nc1nc(C)c(-c2csc(Nc3cc(OC)ccc3OC)n2)s1 (stereo not given),10,62*,0,-6,-1
CCN(CC(=O)Nc1c(F)cccc1F)C(=O)c1ccc(=O)n(Cc2ccccc2)n1,10,43,-1,-1,3
Cc1nc(C(F)(F)F)ccc1C(=O)N1CCC1(C)C(=O)NCc1cccs1 (stereo not given),nt,nt,0,nt,nt
O=C(Nc1ccn(Cc2ccccc2)n1)c1ccc2c(c1)OCO2,-5,61*,-1,-1,3
Cc1nc(N)sc1-c1csc(NCc2ccccc2)n1,-10,67*,0,2,0
SMILES,p-CIP stab down,PHOSPHO1 inh,Tb MetRS inh,APOBEC3G inh,APOBEC3A inh
Nc1nnc(SCC(=O)c2ccc3ccccc3c2)s1,0,75*,nt,-1,-3
CCCNC(=O)c1nnsc1Sc1ccc(Cl)cc1,-12,12,0,-5,-2
O=C(CSc1nn(-c2ccc(F)cc2)c(=S)s1)NC(=O)NCc1ccco1,-16,83*,-1,11,12
CCOC(=O)N1CCN(C(=O)CSc2ccc(-c3ccc(OC)c(OC)c3)nn2)CC1,-3,53,0,-4,-3
CCC(C(=O)Nc1ccccc1Cl)n1nc(C)c2c(C)n(-c3ccccc3)nc2c1=O (stereo not given),-4,12,0,-9,-8
Cc1cc(NC(=O)COC(=O)CCS(=O)(=O)c2ccc(Cl)cc2)no1,-6,31,0,-16,0
COc1ccc(F)cc1-c1cc(NC(C)=O)c2ncc(-c3cccc(C(F)(F)F)c3)n2c1,nt,nt,0,nt,nt
Cc1nnc(NC(=O)c2ccccc2F)s1,8,-3,-1,-1,2
COc1cccc(NC(=S)NNC(=O)c2c([N+](=O)[O-])c(C)nn2C)c1,-2,82*,-1,-8,7
CSCCC(NC(=O)c1cc(CC(C)C)oc1C)C(=O)O (stereo not given),-2,53,0,-4,-1
Cc1cc2c(cc(C(=O)OC(C(=O)NCc3ccco3)C(C)C)n2C)o1 (stereo not given),6,66*,-1,3,-3
Cc1noc(C)c1NC(=O)Nc1ccc2c(c1)C(=O)N([C@H](C)CO)C[C@H](C)[C@@H](CN(C)C(=O)Nc1ccc3c(c1)OCO3)O2,nt,nt,0,-1,0
O=C(NC1CC1)c1ccc2sc([C@@H]3O[C@H](CO)[C@H](O)[C@H](O)[C@H]3O)nc2c1,nt,nt,0,nt,nt
Cn1ccc2c(N3CCCCCC3)cc3c(c21)C1CCC3C1 (stereo not given),nt,nt,0,nt,nt
CCc1ccccc1-n1c(SCC(=O)c2c(N)n(C3CC3)c(=O)[nH]c2=O)nnc1N1CCOCC1,nt,nt,0,-1,24
C=CCn1c(SCc2nc3ccccc3[nH]2)nnc1-c1ccc(OC)cc1,1,91*,2,-8,0
CN(CC(=O)Nc1cccc(F)c1)C(=O)c1cc(S(=O)(=O)N2CCCCC2)ccc1N1CCOCC1,nt,nt,0,-8,1
Cc1ccnc(NC(=O)c2cc([N+](=O)[O-])cc([N+](=O)[O-])c2)c1,-1,65*,0,-8,-1
COc1ccc(/C=C/c2cccc[n+]2C)c(O)c1,-5,8,1,36,37
O=C(c1cccn2c(=O)c3cc4ccccc4cc3nc12)N1CCN(c2ccccc2)CC1,-5,100*,nt,0,2
CCOc1ccccc1N1CCN(C(=O)CC(C)(C)C)CC1,-2,73*,-1,3,4
CC(C)CCn1c(SCc2ccc(Cl)cc2)nc2c1c(=O)[nH]c(=O)n2C,-13,61*,0,19,-2
O=C(O)c1ccccc1CSc1nc2ccccc2o1,1,75*,-1,-1,0
Cc1ccc(-n2nc3c(c2NC(=O)c2cccs2)CS(=O)(=O)C3)c(C)c1,-13,-40,0,1,-6
CN(C)c1ccc(NC(=O)c2sc(SCC(=O)Nc3ccc(Br)cc3)nc2N)cc1,-10,-32,0,-1,-2
COc1ccccc1CNC(=O)C(=O)c1cn(CC(=O)N2CCCC2)c2ccccc12,5,62*,-1,1,-1
CC(C)CCN(N=O)[C@@H](Cc1ccccc1)CN(N=O)[C@@H](Cc1ccccc1)CN(C)N=O,-9,-3,0,-11,-2
COCCn1c(-c2ccco2)csc1=Nc1cccnc1,-2,98*,0,-4,1
C/C(N)=C(/C#N)C(=O)CSc1nnc(Nc2cccc(C)c2C)s1,-12,39,0,-3,4
Cn1c(SCC(=O)Nc2cc(=O)n(C)c(=O)n2C)nnc1C12CC3CC(CC(C3)C1)C2,-3,61*,nt,nt,nt

# Compound activity deposited in PubChem BioAssay by several laboratories.
